Screens (PubChem BioAssay)
The list is not random: actives were taken first. Their share in the collection is about 3.5%.
RGS4 pot: potentiators or activators of RGS4; HEK293 M3R/inducible RGS4, carbachol calcium flux Fluo4; hits give low values; B-score at 10 µM; 0.92% of 310,000 active; AID 463111;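 active = B-score of the integrated calcium signal more than 4 SD below the library mean, with starting fluorescence not abnormally high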;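 note: negative B-score means reduced calcium response which marks RGS4 activation or potentiation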
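test system = M3R-expressing HEK293 line, RGS4 induced by doxycycline | probe or stimulus = carbachol at ECmax as muscarinic agonist stimulus | timing = dye loading 30 min 37 °C, buffer rest 30 min RT | signal = calcium dye Fluo4 fluorescence | evaluation = B score from integrated fluorescence ratio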
RGS4 inh: inhibitors of human RGS4; P49798; HEK293 M3R/RGS4 inducible, Fluo-4 calcium flux; hits give high values; triggered by carbachol at its EC20; B-score at 10 µM; 0.45% of 310,000 active; AID 463165;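 active = B-score, a plate-corrected calcium signal, over three deviations above library mean, with baseline fluorescence within five deviations of library mean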;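 note: RGS4 expression induced by doxycycline in cells with stable M3 receptor; B-score is computed from the integrated fluorescence ratio over baseline after carbachol; higher B-score means a larger calcium signal and so more RGS4 inhibition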
Target sequence (P49798 whole entry, looked up): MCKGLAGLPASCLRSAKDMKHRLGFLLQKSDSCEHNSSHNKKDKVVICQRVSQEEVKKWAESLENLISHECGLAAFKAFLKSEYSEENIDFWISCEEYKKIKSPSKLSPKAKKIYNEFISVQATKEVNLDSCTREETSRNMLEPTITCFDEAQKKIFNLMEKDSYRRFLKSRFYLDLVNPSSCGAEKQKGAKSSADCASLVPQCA
MrgX1 ag: human MrgX1 receptor agonism, primary screen. Q96LB2. MrgX1-HEK293 cells, Fluo-4 calcium fluorescence, agonist mode; hits give high values. B-score at 10 µM. 0.44% of 310,000 active. AID 588627;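 active = calcium response B-score plate-corrected fluorescence ratio at least 3 library SD, with starting fluorescence B-score inside 5 SD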
Target sequence (Q96LB2 whole entry, looked up): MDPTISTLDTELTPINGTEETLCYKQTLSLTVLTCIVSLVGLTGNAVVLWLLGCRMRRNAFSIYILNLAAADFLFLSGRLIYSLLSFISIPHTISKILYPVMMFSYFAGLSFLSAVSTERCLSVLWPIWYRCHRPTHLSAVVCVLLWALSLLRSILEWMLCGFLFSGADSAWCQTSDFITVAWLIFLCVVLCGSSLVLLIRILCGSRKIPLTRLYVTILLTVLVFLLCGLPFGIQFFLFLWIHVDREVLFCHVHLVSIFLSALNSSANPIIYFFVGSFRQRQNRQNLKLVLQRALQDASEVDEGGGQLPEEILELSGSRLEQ
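System – MrgX1-expressing HEK293 cells · Incubation – cells plated overnight, dye loaded 0.5 h 37 °C, 0.5 h room temperature · Technique – kinetic Fluo-4 NW fluorescence of intracellular calcium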
MrgX1 antag: human MrgX1 receptor antagonism, primary screen | AID 588676 | MRGX1-HEK293 calcium flux, Fluo-4, BAM8-22 antagonism; hits give low values | 1.3% of 310,000 active | Q96LB2 | B-score at 10 µM;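 active = calcium-response B-score plate-corrected more than 3 library SD below zero, starting fluorescence within 5 deviations, no agonist response on first addition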;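 note: peak minus trough fluorescence over baseline after final BAM8-22 challenge near maximal dose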
MrgX1 PAM: human MrgX1 positive allosteric modulation, primary screen | Q96LB2 | MrgX1-HEK293, Fluo-4 calcium flux, FDSS; hits give high values | B-score at 10 µM | 0.63% of 310,000 active | AID 588675;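 active = plate-corrected calcium response at least 3 library SD above typical, normal starting fluorescence, not activating the receptor alone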;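 note: compound read alongside a low EC10 to EC30 dose of BAM8-22 agonist; peak minus trough fluorescence over baseline measured at the second addition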
* hit, by the source's call; i = inactive; nt = no result given.

SMILES	RGS4 pot	RGS4 inh	MrgX1 ag	MrgX1 antag	MrgX1 PAM
CC(=O)Nc1sc(C)c(C)c1C(=O)OCC(=O)N(CC(C)C)c1c(N)n(Cc2ccccc2)c(=O)[nH]c1=O	-7.8*	i	i	i	i
CCOc1ccc(S(=O)(=O)N2CCCC(C(=O)Nc3ccccc3)C2)cc1 (stereo unspecified)	i	i	i	i	i
Cc1cc(C)c2cc3c(N)c(C(=O)N4CCOCC4)sc3nc2c1	i	i	i	i	i
CCOc1ccccc1NC(=O)C(Sc1ccccc1)c1ccccc1 (stereo unspecified)	-7.3*	i	i	-5*	i
COc1cccc(C(O)c2nc3ccccc3n2C(C)C)c1OC (stereo unspecified)	i	i	i	i	i
O=[N+]([O-])c1ccc(N/N=C/c2c[nH]c3ccccc23)cc1	i	i	i	-9.1*	i
Cc1cc(NC(=O)CC2CCCC2)ccc1Br	i	i	i	i	i
CN(C)CCOC1c2ccccc2C=Cc2ccccc21	-7.1*	i	i	i	i
Cn1c(-c2c(N)n(C3CCCC3)c3nc4ccccc4nc23)nc2ccccc21	-9*	i	i	-7.4*	i
C=CCn1c(C)cc(C(=O)CSc2nc3ccccc3c(=O)[nH]2)c1C	nt	nt	i	i	i
CCCOc1ccc(CNCCCOCC)cc1OC	i	i	i	i	i
CC(=O)OC(C[N+]1(C)CCCCCC1)c1ccccc1 (stereo unspecified)	-7*	i	i	i	i
CN1CCCC(OC(=O)c2cccc(Br)c2)C1 (stereo unspecified)	i	i	i	i	i
N/C(=N\OC(=O)c1ccc(=O)n(Cc2ccccc2)c1)c1ccccn1	i	i	i	-5.1*	i
Cc1ccc(NC(=O)CS(=O)c2ccccc2N)c(C)c1 (stereo unspecified)	i	i	i	i	i
COc1cc(CNc2ccc(C(=O)O)cc2)cc(Br)c1OCC(=O)NC(C)(C)C	i	i	i	-5.3*	i
COc1ccc(/C=N/Nc2nc(C(=O)O)cs2)cc1	i	i	i	i	i
CC(C)c1ccc(NC(=O)Cn2nnc(C(=O)NCc3ccco3)c2N)cc1	i	i	i	i	i
O=C(CSc1ccc(-c2ccc(F)cc2)nn1)N1CCCc2ccccc21	-7.4*	i	i	i	i
CCCCc1ccc(N=N/C(C(=O)Nc2ccccc2OC)=C(/C)O)cc1	i	i	i	-9.1*	i
CCOC(=O)C1(CCc2ccccc2)CCN(Cc2cccc3nccnc23)CC1	i	i	i	i	i
COc1ccc(C(=O)CSc2nccn2C)c(OC)c1	i	i	i	i	i
CCCCN(C)CCNC(=O)CCn1nc(-c2ccc(Cl)cc2)ccc1=O	i	i	i	i	i
COc1ccccc1NC(=O)CSc1nnnn1-c1ccc(C(=O)O)cc1	i	i	i	i	i
CCOc1ccc(NC2OCC(O)C(O)C2O)c([N+](=O)[O-])c1 (stereo unspecified)	i	i	i	-5.1*	i
SMILES	RGS4 pot	RGS4 inh	MrgX1 ag	MrgX1 antag	MrgX1 PAM
COC(=O)c1ccc(C)c(NC(=O)CCNC(=O)c2ccc([N+](=O)[O-])cc2)c1	i	i	i	i	i
CC(=O)NCC(=O)N(c1c(C)n(C)n(-c2ccccc2)c1=O)C1(C(=O)NC2CCCC2)CCCCC1	i	i	i	i	15*
O=C(CCCO)c1ccc2c(c1)OCCO2	i	i	i	i	i
O=C1Nc2ccccc2C1=Nc1ccc(Br)cc1	i	i	i	i	i
O=c1c2c([N+](=O)[O-])cc([N+](=O)[O-])cc2sn1Cc1ccccc1	i	i	37*	i	i
COC(=O)C1=CN(C2CC2)C=C(C(=O)OC)C1c1ccc(C(F)(F)F)cc1	i	i	i	-6.6*	i
O=C(COC(=O)CNC(=O)c1ccccc1)Nc1ccc(S(=O)(=O)N2CCOCC2)cc1	i	i	i	i	i
Cc1c(C(=O)N2CCN(Cc3ccc4c(c3)OCO4)CC2)sc2ncnc(N3CCN(c4ccccc4F)CC3)c12	i	i	i	-5.4*	i
CC/C(=N\NC(=O)c1ccc(-c2ccccc2)cc1)C12CC3CC(CC(C3)C1)C2	i	i	i	i	i
O=C(CSc1nnc(C2COc3ccccc3O2)o1)N1CCOCC1 (stereo unspecified)	i	i	i	i	i
COCCn1c(=NC(=O)CSC(C)=O)sc2cc(F)ccc21	i	i	i	-9.3*	i
CCN(CC)CCCN1C(=O)c2oc3ccccc3c(=O)c2C1c1cccs1 (stereo unspecified)	i	i	i	i	11*
COc1ccc(C2=C/C(=C/c3cccnc3)C(=O)O2)cc1OC	i	i	i	i	i
O=C(NCCCNC(=O)c1c(Cl)cccc1Cl)c1c(Cl)cccc1Cl	i	i	i	i	i
COc1ccc(/C=N/Nc2nnc(Cc3ccccc3)c(=O)[nH]2)cc1	i	i	28*	i	i
Oc1ccc(/C=N/Nc2ccc(Cl)nn2)c(O)c1O	i	i	i	i	i
OC(c1ccccc1)(c1ccccc1)c1ncc[nH]1	i	i	i	i	i
CC(C)=CCOc1ccc([C@@H]2COc3c(ccc4c3C=CC(C)(C)O4)C2)c(O)c1	-9.4*	i	i	i	i
Cn1c(=O)cc(OCC(=O)NCCCN2CCN(Cc3ccccc3)CC2)c2ccccc21	i	i	i	-4.5*	i
CCOC(=O)C1CCN(C(=O)c2ccc(OC3CCN(C(=O)COC)CC3)cc2)CC1	i	i	nt	nt	nt
O=C(NCc1ccc(Cl)cc1)c1cccc(NC(=O)c2ccccc2)c1	i	i	i	i	i
CCC1(CC)Cc2ccccc2C(=O)N1	i	i	i	i	i
CCOC(=O)c1sc(N)nc1C(C)(C)C	i	i	i	i	i
CCC(NC(C)C)C(O)c1ccc(O)c2[nH]c(=O)ccc12 (stereo unspecified)	i	i	28*	i	i
